Screening results deposited in PubChem BioAssay by several laboratories.
Compounds with a hit are over-represented: about 6.7% of the library has one in this group of screens.
PREPL inh: inhibits the human prolyl oligopeptidase-like enzyme | recombinant PREPL, fluorescence polarization activity-based probe | Q4J6C6 | inhibition, % at 5.96 µM | 0.68% of 320,000 active | AID 2751
Target sequence (Q4J6C6 whole entry, looked up): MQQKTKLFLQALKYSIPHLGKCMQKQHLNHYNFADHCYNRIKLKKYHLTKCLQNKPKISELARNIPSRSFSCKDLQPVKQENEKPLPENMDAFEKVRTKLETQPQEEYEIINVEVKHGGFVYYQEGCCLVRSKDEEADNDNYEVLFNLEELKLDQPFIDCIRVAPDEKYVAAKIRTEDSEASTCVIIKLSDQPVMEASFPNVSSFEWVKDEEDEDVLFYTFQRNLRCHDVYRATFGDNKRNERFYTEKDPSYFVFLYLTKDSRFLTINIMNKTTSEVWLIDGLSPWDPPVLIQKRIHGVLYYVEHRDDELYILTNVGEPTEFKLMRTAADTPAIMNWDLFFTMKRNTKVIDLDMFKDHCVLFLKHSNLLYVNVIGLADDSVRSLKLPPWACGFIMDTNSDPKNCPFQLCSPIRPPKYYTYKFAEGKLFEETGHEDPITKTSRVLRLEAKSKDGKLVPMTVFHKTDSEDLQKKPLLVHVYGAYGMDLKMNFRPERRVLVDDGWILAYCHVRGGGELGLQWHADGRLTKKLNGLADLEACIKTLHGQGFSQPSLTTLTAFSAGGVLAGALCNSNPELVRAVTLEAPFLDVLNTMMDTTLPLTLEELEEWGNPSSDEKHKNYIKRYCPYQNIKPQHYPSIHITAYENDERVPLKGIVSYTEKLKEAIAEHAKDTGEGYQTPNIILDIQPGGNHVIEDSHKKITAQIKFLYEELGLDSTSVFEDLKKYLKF
T cruzi inh: blocks replication of Trypanosoma cruzi. T. cruzi beta-gal in NIH3T3, luminescence, 90 h. inhibition, % (no concentration beside the values). 1.4% of 300,000 active. AID 1885;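 active means mean inhibition across valid replicates above about 55%, limit read from the data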;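 further: signal also drops with host cell toxicity which is not excluded here; higher percent means less beta-gal luminescence so fewer parasites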
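Material: NIH/3T3 host cells with β-galactosidase reporter T. cruzi; Input: 5,000 host fibroblasts per well; Medium: DMEM, 2% fetal bovine serum; Compound: 50 nL DMSO compound solution per well; Schedule: 3 h host attachment, then at least 90 h co-culture; Detection: luminescent β-galactosidase signal after 60 min lysis.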
Beta apoptosis: blocks beta cell apoptosis; INS-1E cytokine-induced death, ATP luminescence, 48 h; percent of positive-control rescue, neutral wells zero; protection from apoptosis, % (concentration not given with the values); 0.8% of 300,000 active;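 active means Every replicate reaches about 75%, or at least half do and their mean reaches it too, limit read from the data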;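 further: higher means more ATP so stronger rescue from cytokine killing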
NR3A LBD binder: modulates the human NR3A ligand-binding domain; NR3A LBD differential scanning fluorimetry, Tm shift; 0% = protein alone, 100% = glycine-bound protein; Tm shift relative to glycine control, % at 25 µM; 2.5% of 340,000 active; AID 1259313;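 active means melting temperature shift of at least 10% of the positive control shift, at one fixed dose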
CSC inhib: cancer stem cell inhibition; cancer stem cell-like cells viability, luminescence; inhibition, % at 7.5 µM; 1.1% of 300,000 active; AID 2717; in the data active means inhibition above about 75%; tested in HMLE shEcad cells
CHOP inh: blocks CHOP induction under ER stress | CHO-K1 CHOP-promoter luciferase, tunicamycin-induced, 15-18 h | inhibition, % at 10 µM | 3.8% of 220,000 active;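 active means compounds that reduced the stress-induced luciferase reporter signal by more than about 70% of percent inhibition, limit read from the data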
PREPL confirm: confirmation of human PREPL enzyme inhibitors; shares compounds with PREPL inh; recombinant PREPL, fluorescence polarization activity probe; inhibition, % at 5.96 µM; 67% of 2,000 active; AID 2803
Hits are given with their value; i = inactive; nt = no result shown. Unless noted, no stated cut-off is given here; in the data, active means inhibition above about 43%; inactive means the rest.

SMILES	PREPL inh	T cruzi inh	Beta apoptosis	NR3A LBD binder	CSC inhib	CHOP inh	PREPL confirm
Cc1ccc(N)c(N)c1	i	nt	i	i	i	nt	nt
CCN1C[C@]2(COC)CC[C@H](O)[C@]34C1[C@](O)([C@@H](OC)[C@H]23)[C@@]1(O)C[C@H](OC)[C@H]2C[C@@H]4[C@@H]1[C@H]2OC	i	nt	i	i	i	nt	nt
C[n+]1c2ccccc2nc2ccc(NCCO)cc21	69	i	i	i	i	nt	66
COc1ccc2[nH]c(C)c(CCNCc3cn(C)c4ccccc34)c2c1	70	nt	i	i	i	nt	54
C=CCn1c(O)c(C(CC)=NCc2cc(OC)cc(OC)c2)c(=O)[nH]c1=O	i	i	i	i	i	i	nt
O=C1CC[C@@]2(O)C3Cc4ccc(O)c5c4C2(CCN3CC2CC2)[C@H]1O5 (stereo not given in full)	nt	nt	nt	nt	nt	i	nt
COC(=O)[C@@H]1C[C@@]1(C)[C@@H](NP(=O)(c1ccccc1)c1ccccc1)c1ccccc1	48	i	nt	i	i	i	56
O=C(c1ccc2c(c1)N(Cc1ccccc1)CCS2)N1CCC2(CC1)OCCO2	58	i	i	i	i	nt	55
COC(=O)C1=C(c2ccc(OC)c(OC)c2)C[C@@H]2CC[C@H]1N2C(=O)N1CCCCC1	i	nt	i	i	i	nt	nt
C=CCn1c(O)c(C(CC)=NCc2ccc3c(c2)OCO3)c(=O)[nH]c1=O	55	i	i	i	i	i	53
CC/C(=N\NC(=S)Nc1ccccc1)c1c(O)[nH]c(=O)[nH]c1=O	i	i	i	i	i	i	nt
Cc1nc2c(=O)n(C)c(=O)nc-2n(C)n1	44	i	106	i	i	nt	51
C=CCN1C[C@@H](C)N([C@H](c2ccc(C(=O)N(CC)CC)cc2)c2cccc(OC)c2)C[C@@H]1C	nt	nt	nt	nt	nt	i	nt
CCS(=O)(=O)Nc1cccc(C(=C2CCCCC2)c2cnc[nH]2)c1	i	nt	i	i	i	i	nt
O=C1C(=O)c2cccc3cccc1c23	i	i	i	i	i	i	nt
CCN1CC2(COC(=O)c3ccccc3N)CCC(OC)C34C5CC6C(OC)CC(O)(C5C6OC)C(O)(C(OC)C23)C14 (stereo not given)	45	nt	i	i	i	i	45
O=C1C(=O)c2ccccc2-c2ccccc21	53	i	121	i	107	107	50
Cc1nc(-c2ccc(-c3ccc(C(=O)N4CCc5cc6c(cc54)C4(CCN(C)CC4)CO6)cc3)c(C)c2)no1	nt	nt	nt	nt	nt	i	nt
CCCCn1c(O)c(C(C)=NC(Cc2c[nH]c3ccccc23)C(=O)OC)c(=O)[nH]c1=O (stereo not given)	i	i	i	i	i	i	nt
COC1C(O)C(C)OC(OC2CCC3(C)C(CCC4C3C(O)CC3(C)C(C5=CC(=O)OC5)CCC43O)C2)C1O (stereo not given)	nt	nt	nt	i	nt	nt	nt
Cc1ccc(S(=O)(=O)N(C)N=O)cc1	i	nt	i	i	i	nt	nt
CCCCn1c(O)c(C(C)=NCCc2c[nH]c3ccccc23)c(=O)[nH]c1=O	44	i	i	i	i	i	i
CCCCC1C(=O)NC(=S)N(C)C1=O (stereo not given)	nt	nt	nt	i	nt	nt	nt
CCN1C[C@]2(COC(=O)c3ccccc3N)CC[C@H](OC)C34[C@@H]5C[C@H]6[C@H](OC)[C@@H]5[C@](O)(C[C@@H]6OC)[C@@](O)([C@H]13)[C@@H](OC)[C@@H]42	53	i	i	10	i	nt	46
CNc1ccc2nc3ccccc3[n+](C)c2c1	98	59	93	12	i	nt	84
SMILES	PREPL inh	T cruzi inh	Beta apoptosis	NR3A LBD binder	CSC inhib	CHOP inh	PREPL confirm
Cc1ccc(N)cc1N	54	nt	i	i	i	nt	i
Brc1ccc2[nH]cc(C=NN3CCCCCC3)c2c1	nt	nt	nt	i	nt	nt	nt
NC(N)=N/N=C/c1ccc(N(c2ccccc2)c2ccccc2)cc1	77	i	110	22	110	nt	68
CCCCn1c(O)c(C(CC)=NCc2ccc3c(c2)OCO3)c(=O)[nH]c1=O	49	i	i	i	nt	i	49
CN1CCN(c2ccc3ccccc3n2)CC1	nt	nt	nt	nt	nt	i	nt
CCOC(=O)c1c(NS(=O)(=O)c2ccccc2)n(CCCOC)c2nc3ccccc3nc12	46	i	nt	i	i	i	i
